Test results as given in ChEMBL document CHEMBL1149343, “Discovery of antiglioma activity of biaryl 1,2,3,4-tetrahydroisoquinoline derivatives and conformationally flexible analogues” (J Med Chem, 2006).

What was measured:
[1] = test system: C6; experiment: Cytotoxicity against rat C6 glioma cell line; type: functional, cell-based
In short: (§1)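 Cells were maintained in 10% FCS BME (Basal Media Eagle). Compound exposure was in 2% FCS BME for 96 h at 37 °C in humidified 5% CO2. IC50 values came from dose-response experiments over a 4-day incubation.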

[2] = test system: Astrocyte; experiment: Cytotoxicity against rat astrocytes; type: functional, cell-based; in short: as §1
[3] = test system: MCF7; experiment: Cytotoxicity against human MCF7 cell line; type: functional, cell-based
[4] = test system: HeLa; experiment: Cytotoxicity against human HeLa cell line; type: functional, cell-based
[5] = test system: U-87 MG; experiment: Cytotoxicity against human U87 cell line; type: functional, cell-based, U-87MG ATCC
[6] = test system: LNCaP; experiment: Cytotoxicity against human LNCaP cell line; type: functional, cell-based
[7] = test system: A549; experiment: Cytotoxicity against human A549 cell line; type: functional, cell-based
[8] = test system: T98G; experiment: Cytotoxicity against human T98G cell line; type: functional, cell-based

Row | Structure (SMILES) | IC50 [1] [µM] | IC50 [2] [µM] | further results
1 | Nc1ccc(CC2NCCc3cc(O)c(O)cc32)cc1 (centres undefined) | > 50 |  | 
2 | COc1cc2c(cc1OC)CN(CCc1ccc(-c3ccccc3)cc1)CC2 | 9.3 | 15.5 | 
3 | COc1cc2c(cc1OC)C(Cc1ccc(-c3ccccc3)cc1)NCC2 (centres undefined) | 4.1 | 83.8 | 
4 | O=C(c1ccccc1)c1ccc(CC2NCCc3cc(O)c(O)cc32)cc1 (centres undefined) | 9.4 | 21 | 
5 | Oc1ccc(CCNCCc2ccc(-c3ccccc3)cc2)cc1O | 8.6 | > 100 | 
6 | C=C1C(OC(=O)N(C)C)=C(c2ccc(C)cc2)Oc2cc(Cl)ccc2N1C | 37.5 |  | 
7 | COc1cc2c(cc1OC)C(Cc1ccc(C(=O)c3ccccc3)cc1)NCC2 (centres undefined) | 40 | 40 | 
8 | CN1CCc2cc(O)c(O)cc2C1Cc1ccc(-c2ccccc2)cc1 (centres undefined) | 8 | 15 | 
9 | COc1cc(C(O)C2CNCCc3cc(O)c(O)cc32)cc(OC)c1OC (centres undefined) | > 50 |  | 
10 | COc1ccc(CCN(C)CCc2ccc(-c3ccccc3)cc2)cc1OC | 12.5 | 39 | 
11 | Oc1cc2c(cc1O)C(Cc1ccc(-c3ccccc3)cc1)NCC2 (centres undefined) | 2.6 | 29 | IC50 [3]: 3.8 µM; IC50 [4]: 3 µM; IC50 [5]: 25.9 µM; IC50 [6]: 10.7 µM; IC50 [7]: 10.2 µM; IC50 [8]: 10.2 µM
12 | O=NN(CCCl)C(=O)NCCCl [CARMUSTINE] | 9.3 | 156 | 
13 | O=c1[nH]cc(F)c(=O)[nH]1 [FLUOROURACIL] | 6.1 | > 100 | 
14 | N[C@@H](Cc1ccc(N(CCCl)CCCl)cc1)C(=O)O [MELPHALAN] | 12.6 | 34 | 
15 | CCC(C)N(C)C(=O)c1cc2ccccc2c(-c2ccccc2Cl)n1 (centres undefined) [PK-11195] | 73 |  | 
16 | CN1C(=O)CN=C(c2ccc(Cl)cc2)c2cc(Cl)ccc21 [RO-54864] | 95 |  | 
17 | COc1cc(C[C@@H]2NCCc3cc(O)c(O)cc32)cc(OC)c1OC [TRETOQUINOL] | > 50 |  | 
